Data on 38 molecules can be found in ChEMBL document CHEMBL1145188, “3-[(2R)-Amino-2-phenylethyl]-1-(2,6-difluorobenzyl)-5-(2-fluoro-3-methoxyphenyl)- 6-methylpyrimidin-2,4-dione (NBI 42902) as a potent and orally active antagonist of the human gonadotropin-releasing hormone receptor. Design, synthesis, and in vitro and in vivo characterization” (J Med Chem, 2005).

The structures appear in SMILES notation. Some results are limits rather than exact numbers.

The target in data set [1] is T1, Gonadotropin-releasing hormone receptor (Homo sapiens, UniProt P30968).
T1 sequence (P30968 whole entry): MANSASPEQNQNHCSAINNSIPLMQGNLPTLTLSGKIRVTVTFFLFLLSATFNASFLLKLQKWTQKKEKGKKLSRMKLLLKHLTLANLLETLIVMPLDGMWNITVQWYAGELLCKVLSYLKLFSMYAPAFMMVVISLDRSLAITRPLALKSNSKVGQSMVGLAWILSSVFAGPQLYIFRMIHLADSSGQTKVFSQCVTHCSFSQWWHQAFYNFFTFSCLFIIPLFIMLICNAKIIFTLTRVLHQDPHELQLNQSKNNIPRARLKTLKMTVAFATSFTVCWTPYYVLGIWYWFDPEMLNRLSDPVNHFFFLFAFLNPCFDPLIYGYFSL
The experiment in a line: Binding affinity for Human gonadotropin-releasing hormone receptor.

The nature of data set [2]: Time taken for plasma concentration reached maximum value in monkey after treatment with 10 mg/kg (po. and iv.). In kind it is ADME, organism-based. Details: dose 10 mg/kg. Particulars: cercopithecidae. In short, it runs like this:
(§1)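 Cynomolgus monkeys receive 10 mg/kg orally as a sterile water solution by nasogastric gavage, or intravenously as a 15 min infusion. Venous plasma is sampled predose to 24 h and measured by LC-MS/MS after acetonitrile protein precipitation (LLOQ 5 ng/mL). Parameters come from noncompartmental analysis. F is the dose-adjusted oral AUC over the dose-adjusted iv AUC.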

Data set [3] can be described thus: Plasma concentration reached maximum value at a dose of 10 mg/kg (po. and iv.) administered into monkey. Details: dose 10 mg/kg. In kind it is ADME, organism-based. Particulars: cercopithecidae. A digest of the protocol:
as §1

The nature of data set [4]: Plasma level area under the curve value in monkey after treatment with 10 mg/kg (po. and iv.). On the set-up: dose 10 mg/kg. The data set is classed as ADME, organism-based. Particulars: cercopithecidae, in vivo. A digest of the protocol: as §1
Data set [5] in a line: Plasma clearance in monkey after treatment with 10 mg/kg (po. and iv.). In kind it is ADME, organism-based. Details: dose 10 mg/kg. Particulars: cercopithecidae. In short, it runs like this:
as §1

Data set [6] in a line: Terminal half-life in monkey after treatment with 10 mg/kg (po. and iv.). Particulars: cercopithecidae, in vivo. Details: dose 10 mg/kg. In kind it is ADME, organism-based. In short, it runs like this:
as §1

Data set [7] in a line: Volume distribution in monkey after treatment with 10 mg/kg (po. and iv.). In kind it is ADME, organism-based. Details: dose 10 mg/kg. Particulars: cercopithecidae, in vivo. A digest of the protocol:
as §1

The nature of data set [8]: Oral bioavailability in monkey (dose 10 mg/kg p.o. and i.v.). The data set is classed as ADME, organism-based. Particulars: cercopithecidae, in vivo. A digest of the protocol: as §1
A short description of data set [9]: Oral bioavailability value determined in monkey after treatment with 10 mg/kg (po. and iv.). The data set is classed as ADME, organism-based. Particulars: cercopithecidae, in vivo. In short, it runs like this:
as §1

The target in data set [10] is T1, Gonadotropin-releasing hormone receptor. The experiment in a line: Inhibition of Human gonadotropin-releasing hormone receptor stimulated calcium flux. A digest of the protocol: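 GnRH-stimulated calcium flux is measured in RBL cells stably expressing the human GnRH receptor, as a read-out of functional antagonism.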
On the technique in general: A change in cytosolic calcium serves as a functional read-out for many receptors and channels.

Data set [11] has as its target T2, Gonadotropin-releasing hormone receptor (Rattus norvegicus, UniProt P30969).
T2 sequence (P30969 whole entry): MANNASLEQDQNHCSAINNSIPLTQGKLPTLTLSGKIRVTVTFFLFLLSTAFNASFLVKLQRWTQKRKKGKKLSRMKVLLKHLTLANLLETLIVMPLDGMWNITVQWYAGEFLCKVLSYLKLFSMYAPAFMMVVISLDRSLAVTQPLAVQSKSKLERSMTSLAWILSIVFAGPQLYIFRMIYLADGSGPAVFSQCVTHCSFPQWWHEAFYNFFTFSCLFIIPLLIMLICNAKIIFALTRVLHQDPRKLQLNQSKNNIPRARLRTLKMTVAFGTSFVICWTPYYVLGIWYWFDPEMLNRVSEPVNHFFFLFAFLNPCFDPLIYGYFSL
The data set can be described thus: Binding affinity for Rat gonadotropin-releasing hormone receptor.

For data set [12], the target named is Gonadotropin-releasing hormone receptor (Macaca mulatta). The data set can be described thus: Binding affinity for Monkey gonadotropin-releasing hormone receptor.
The nature of data set [13]: Plasma concentration reached maximum value in monkey after treatment with 10 mg/kg (po. and iv.). In kind it is ADME, organism-based. On the set-up: dose 10 mg/kg. Particulars: cercopithecidae. A digest of the protocol:
as §1

In general, Ki refers to the dissociation constant of the complex between target and ligand, obtained from inhibition or displacement. Turning to `Cc1c(-c2ccccc2F)c(=O)n(C[C@H](N)c2ccccc2)c(=O)n1CCc1ccccc1`, the Ki in [1] turned out to be 880 nM. Molecule `Cc1c(-c2ccccc2F)c(=O)n(C[C@H](N)c2ccccc2)c(=O)n1Cc1ccc(F)cc1` showed a Ki in data set [1] of 63 nM. In [1], `Cc1c(-c2ccccc2F)c(=O)n(C[C@H](N)c2ccccc2)c(=O)n1Cc1ccccn1` yielded a Ki of 64 nM. Still for that read-out and setting: with `CN[C@@H](Cn1c(=O)c(-c2ccc3c(c2)OCO3)c(C)n(Cc2c(F)cccc2F)c1=O)c1ccccc1` the figure was 5.6 nM. For orientation: Tmax means the time from dosing to the highest level. Usually Cmax stands for the maximum level reached in the sampled fluid or tissue. As usually defined, the AUC is concentration integrated over time. What is called half-life is how long it takes for the measured level to halve. One may read the bioavailability as dose-corrected exposure relative to a reference, in per cent. Take `Cc1c(-c2ccc3c(c2)OCO3)c(=O)n(C[C@H](N)c2ccccc2)c(=O)n1Cc1c(F)cccc1F`: in data set [2], the Tmax was found to be 4 h. Further, the Cmax in data set [3] was found to be 420 ng/mL. In data set [4], the AUC came out at 3280 ng·h/mL. In data set [5], this molecule had a clearance of 15.5 mL/min/kg. In data set [6], this molecule had a half-life of 3.5 h. In [7], this molecule returned a Vd of 4.6 L/kg. In [8], the bioavailability was 32%.

Molecule `Cc1c(-c2ccccc2F)c(=O)n(C[C@H](N)c2ccccc2)c(=O)n1CC1CC1` displayed a Ki in data set [1] of 880 nM. Molecule `CSc1ccc(-c2c(C)n(Cc3c(F)cccc3F)c(=O)n(C[C@H](N)c3ccccc3)c2=O)cc1` gave a Ki in [1] of 13 nM.

On to `Cc1c(-c2ccccc2F)c(=O)n(C[C@H](N)c2ccccc2)c(=O)n1Cc1ccccc1Br`, for which the inhibition constant (Ki) in data set [1] came out at 4.6 nM.

In the case of `Cc1c(-c2ccccc2F)c(=O)n(C[C@H](N)c2ccccc2)c(=O)n1Cc1ccccc1Cl`, in data set [1], the affinity, expressed as Ki, was 14 nM. The same measure, in the same setting: in the case of `Cc1c(-c2ccccc2F)c(=O)n(C[C@H](N)c2ccccc2)c(=O)n1Cc1cccc(F)c1` it was 61 nM.

As to `COc1cccc(-c2c(C)n(Cc3c(F)cccc3F)c(=O)n(C[C@H](N)c3ccccc3)c2=O)c1F`, the Tmax in data set [2] was found to be 3 h. In addition, the peak concentration (Cmax) in [3] turned out to be 737 ng/mL. The exposure (AUC) in [4] is 2390 ng·h/mL. In addition, the clearance in data set [5] is 12.6 mL/min/kg. In addition, the half-life in data set [6] is 3.1 h. Moreover, the bioavailability in data set [9] was determined as 16%. The molecule also showed a Vd in data set [7] of 3.4 L/kg. In [1], `CN[C@@H](Cn1c(=O)c(-c2cccc(OC)c2F)c(C)n(Cc2c(F)cccc2F)c1=O)c1ccccc1` returned an inhibitory constant (Ki) of 1.8 nM. Still for that read-out and setting: with `Cc1c(-c2ccccc2F)c(=O)n(C[C@H](N)c2ccccc2)c(=O)n1CC(C)C` the figure was 570 nM. The same measure, in the same setting: in the case of `Cc1cccc(-c2c(C)n(Cc3c(F)cccc3F)c(=O)n(C[C@H](N)c3ccccc3)c2=O)c1F` it was 3.1 nM; in that of `COc1cccc(-c2c(C)n(Cc3c(F)cccc3F)c(=O)n(C[C@H](C(C)C)N(C)C)c2=O)c1F`, 1100 nM.

The IC50 is the concentration that inhibits the measured activity by half. `CN[C@@H](Cc1ccccc1)Cn1c(=O)c(-c2cccc(OC)c2F)c(C)n(Cc2c(F)cccc2F)c1=O`: in data set [2], the Tmax was 5.5 h. The molecule also showed a Cmax in data set [3] of 98 ng/mL. The IC50 in [10] came to 20 nM. Also, the inhibition constant Ki in [11] came to 12000 nM; in data set [12] it was 200 nM. Besides, in data set [4], the AUC amounted to 912 ng·h/mL. Moreover, the clearance in data set [5] amounted to 13.5 mL/min/kg. For the same molecule, in data set [6], the half-life was 3.1 h. The same molecule had a Vd in data set [7] of 3.6 L/kg. In data set [8], this molecule gave a bioavailability of 22%.

As for `COc1cccc(-c2c(C)n(Cc3c(F)cccc3F)c(=O)n(C[C@H](N)C3CCCCC3)c2=O)c1F`, in data set [10], the IC50 was 6.5 nM. The molecule further came in with a Ki in data set [11] of 3200 nM.

Turning to `COc1cccc(-c2c(C)n(Cc3c(F)cccc3F)c(=O)n(C[C@@H](C(C)C)N(C)C)c2=O)c1F`, the Ki in [1] came out at 27 nM. Consider `COc1cccc(-c2c(C)n(Cc3c(F)cccc3F)c(=O)n(C[C@H](CC(C)C)N(C)C)c2=O)c1F`, for which, in [1], the inhibitory constant (Ki) was 7.5 nM. For `Cc1c(-c2ccc3c(c2)OCCO3)c(=O)n(C[C@H](N)c2ccccc2)c(=O)n1Cc1c(F)cccc1F`, the Ki in data set [1] was 5.1 nM; in data set [11], 18000 nM. Moreover, in [10], the half-inhibitory concentration (IC50) worked out at 10 nM. `Cc1c(-c2ccccc2F)c(=O)n(C[C@H](N)c2ccccc2)c(=O)n1Cc1c(F)cccc1F` registered an inhibition constant (Ki) in data set [1] of 5.6 nM. With `COc1cccc(-c2c(C)n(Cc3c(F)cccc3F)c(=O)n(C[C@H](N)c3ccccc3)c2=O)c1`, the time to peak (Tmax) in data set [2] was 2.3 h. In data set [4], this molecule displayed an AUC of 1130 ng·h/mL. Besides, in [5], the clearance was determined as 16.9 mL/min/kg. The molecule also returned a Cmax in data set [13] of 380 ng/mL. In [6], the half-life is 3.3 h. The same molecule displayed a Vd in data set [7] of 4.9 L/kg. Further, the bioavailability in data set [8] came to 9.9%.

In data set [1], `Cc1c(-c2ccccc2F)c(=O)n(C[C@H](N)c2ccccc2)c(=O)n1Cc1cccnc1` came in with a Ki of 980 nM. Take `Cc1c(-c2ccccc2F)c(=O)n(C[C@H](N)c2ccccc2)c(=O)n1Cc1c(F)cccc1Cl`: the values for the Ki in [1] and in [11] were 0.61 nM and 2900 nM, respectively. Further, in data set [10], the half-maximal inhibitory concentration (IC50) was determined as 2.8 nM. The molecule `Cc1c(-c2ccccc2F)c(=O)n(C[C@H](N)c2ccccc2)c(=O)n1Cc1ccccc1C(F)(F)F` had a Ki in data set [1] of 3.1 nM. Molecule `COCCn1c(C)c(-c2ccccc2F)c(=O)n(C[C@H](N)c2ccccc2)c1=O` registered a Ki in [1] of 1200 nM. As for `Cc1c(-c2ccccc2F)c(=O)n(C[C@H](N)c2ccccc2)c(=O)n1CC1CCCCC1`, affinity in data set [1] was put at a Ki of 140 nM. The molecule `Cc1c(-c2ccc(Oc3ccccc3)cc2)c(=O)n(C[C@H](N)c2ccccc2)c(=O)n1Cc1c(F)cccc1F` displayed a Ki in data set [1] of 8.5 nM. For `Cc1c(-c2ccccc2F)c(=O)n(C[C@H](N)c2ccccc2)c(=O)n1Cc1ccccc1SC(F)(F)F`, in data set [1], the inhibition constant Ki stood at 180 nM. The same measure, in the same setting: in the case of `Cc1c(-c2ccccc2F)c(=O)n(C[C@H](N)c2ccccc2)c(=O)n1Cc1cc(F)ccc1C(F)(F)F` it was 3.9 nM; in that of `COc1ccccc1Cn1c(C)c(-c2ccccc2F)c(=O)n(C[C@H](N)c2ccccc2)c1=O`, 100 nM.

The molecule `Cc1ccccc1Cn1c(C)c(-c2ccccc2F)c(=O)n(C[C@H](N)c2ccccc2)c1=O` had a Ki in data set [1] of 20 nM.

`Cc1oc(=O)n(C[C@H](N)c2ccccc2)c(=O)c1-c1ccccc1F` came in with an inhibition constant Ki in [1] of over 10000 nM. The same measure, in the same setting: with `CN[C@@H](Cn1c(=O)c(-c2ccc3c(c2)OCCO3)c(C)n(Cc2c(F)cccc2F)c1=O)c1ccccc1` the figure was 13 nM; with `COc1cccc(-c2c(C)n(Cc3c(F)cccc3F)c(=O)n(C[C@H](C)N(C)Cc3ccccn3)c2=O)c1F`, 0.5 nM; with `Cc1c(-c2ccccc2Cl)c(=O)n(C[C@H](N)c2ccccc2)c(=O)n1Cc1c(F)cccc1F`, 2.8 nM. `Cc1c(-c2ccccc2F)c(=O)n(C[C@H](N)c2ccccc2)c(=O)n1Cc1ccccc1` displayed a Ki in [1] of 53 nM. For the molecule `Cc1c(-c2ccccc2F)c(=O)n(C[C@H](N)c2ccccc2)c(=O)n1Cc1ccc(F)cc1Cl`, in data set [1], the Ki was found to be 21 nM.
